This note sets out measurements from ChEMBL document CHEMBL1153747, “Synthesis and inhibitory activity against human monoamine oxidase of N1-thiocarbamoyl-3,5-di(hetero)aryl-4,5-dihydro-(1H)-pyrazole derivatives” (Eur J Med Chem, 2010).

Where only a bound is given, the exact number is not on record here.

Data set [1] has as its target T1, Amine oxidase [flavin-containing] B (Homo sapiens, UniProt P27338).
T1 sequence (P27338 whole entry): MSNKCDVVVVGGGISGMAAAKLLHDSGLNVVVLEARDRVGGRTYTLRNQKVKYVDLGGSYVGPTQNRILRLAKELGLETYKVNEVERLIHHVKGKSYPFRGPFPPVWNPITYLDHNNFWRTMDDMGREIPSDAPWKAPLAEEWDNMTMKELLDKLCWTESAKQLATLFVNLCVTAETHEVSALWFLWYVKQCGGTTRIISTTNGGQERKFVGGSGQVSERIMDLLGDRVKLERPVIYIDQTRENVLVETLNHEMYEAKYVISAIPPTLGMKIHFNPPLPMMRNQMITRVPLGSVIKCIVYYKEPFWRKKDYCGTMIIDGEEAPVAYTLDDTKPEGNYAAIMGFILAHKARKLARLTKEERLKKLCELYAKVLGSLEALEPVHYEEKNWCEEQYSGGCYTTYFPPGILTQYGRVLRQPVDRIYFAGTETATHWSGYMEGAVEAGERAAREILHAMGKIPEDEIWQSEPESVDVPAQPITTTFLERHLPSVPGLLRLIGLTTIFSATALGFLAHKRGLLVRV

The species entered for data set [2] is Homo sapiens. Briefly: Selectivity, ratio of IC50 for human recombinant MAOA to human recombinant MAOB.
For data set [3], the target named is T2, Amine oxidase [flavin-containing] A (Homo sapiens, UniProt P21397).
T2 sequence (P21397 whole entry): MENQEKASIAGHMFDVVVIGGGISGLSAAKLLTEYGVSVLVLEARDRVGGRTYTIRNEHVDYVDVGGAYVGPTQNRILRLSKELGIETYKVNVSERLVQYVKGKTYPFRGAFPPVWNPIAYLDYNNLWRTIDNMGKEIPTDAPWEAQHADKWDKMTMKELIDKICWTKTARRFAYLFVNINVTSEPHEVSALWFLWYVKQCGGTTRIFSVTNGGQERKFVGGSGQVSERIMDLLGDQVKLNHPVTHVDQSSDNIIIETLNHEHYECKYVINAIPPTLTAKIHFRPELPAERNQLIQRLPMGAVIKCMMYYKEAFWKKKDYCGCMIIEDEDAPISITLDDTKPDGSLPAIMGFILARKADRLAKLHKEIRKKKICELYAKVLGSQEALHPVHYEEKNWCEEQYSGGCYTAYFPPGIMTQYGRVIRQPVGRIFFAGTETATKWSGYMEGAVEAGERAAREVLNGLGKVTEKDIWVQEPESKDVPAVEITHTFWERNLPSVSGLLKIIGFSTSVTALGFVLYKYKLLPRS
Briefly: Inhibition of human recombinant MAOA.

In data set [4] the target is T1, Amine oxidase [flavin-containing] B. Briefly: Inhibition of human recombinant MAOB at 1 mM. Particulars: 1000 µM; call rule not given here. In outline:
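Recombinant hMAO-A or hMAO-B in microsomes from baculovirus-infected BTI-TN-5B1-4 insect cells, amounts set to oxidize 165 pmol p-tyramine/min in controls. Preincubated with test drug in 0.05 M sodium phosphate pH 7.4, 15 min, 37 °C. Reaction started with Amplex Red, 1 U/mL HRP and 1 mM p-tyramine (final). […] Selectivity = IC50(MAO-A)/IC50(MAO-B).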

In the case of `NC(=S)N1N=C(c2ccc[nH]2)CC1c1ccco1` (centres undefined), the IC50 in data set [1] was determined as 69.4 µM. Moreover, the Ratio IC50 in data set [2] was greater than 1.4.

Consider `NC(=S)N1N=C(c2ccccc2)CC1c1ccco1` (centres undefined), for which the IC50 in data set [3] is 54.7 µM; in data set [1], 32.5 µM. Moreover, the Ratio IC50 in data set [2] turned out to be 1.7.

Regarding `O=C(NCCN1CCOCC1)c1ccc(Cl)cc1` [MOCLOBEMIDE], in data set [4], the “inhibition (INH)” value is “Not Active”.

Regarding `Cc1ccc(C2CC(c3ccco3)=NN2C(N)=S)cc1` (centres undefined), the IC50 is 65.8 µM in data set [3] and 54.5 µM in data set [1]. In addition, in data set [2], the Ratio IC50 stood at 1.2.

As for `NC(=S)N1N=C(c2cccs2)CC1c1ccc[nH]1` (centres undefined), the values for the IC50 in data set [3] and in data set [1] were 70 µM and 33.3 µM, respectively. Further, the Ratio IC50 in data set [2] is 2.1.

In the case of `NC(=S)N1N=C(c2ccccc2)CC1c1ccccc1` (centres undefined), it took 48.3 µM to reach half-maximal inhibition in data set [1] (IC50). Further, the Ratio IC50 in data set [2] is greater than 2.1.
